Experimental data from ChEMBL document CHEMBL1122206, “Use of adenine nucleotide derivatives to assess the potential of exo-active-site-directed reagents as species- or isozyme-specific enzyme inactivators. 5. Interactions of adenosine 5'-triphosphate derivatives with rat pyruvate kinases, Escherichia coli thymidine kinase, and yeast and rat …” (1982).

Legend:
[1] = target: T1, Hexokinase-2 (Rattus norvegicus) (UniProt P27881); test: Substrate activity against Rat hexokinase II as 1:1 Mg complex at 5.0 mM
T1 sequence (whole entry): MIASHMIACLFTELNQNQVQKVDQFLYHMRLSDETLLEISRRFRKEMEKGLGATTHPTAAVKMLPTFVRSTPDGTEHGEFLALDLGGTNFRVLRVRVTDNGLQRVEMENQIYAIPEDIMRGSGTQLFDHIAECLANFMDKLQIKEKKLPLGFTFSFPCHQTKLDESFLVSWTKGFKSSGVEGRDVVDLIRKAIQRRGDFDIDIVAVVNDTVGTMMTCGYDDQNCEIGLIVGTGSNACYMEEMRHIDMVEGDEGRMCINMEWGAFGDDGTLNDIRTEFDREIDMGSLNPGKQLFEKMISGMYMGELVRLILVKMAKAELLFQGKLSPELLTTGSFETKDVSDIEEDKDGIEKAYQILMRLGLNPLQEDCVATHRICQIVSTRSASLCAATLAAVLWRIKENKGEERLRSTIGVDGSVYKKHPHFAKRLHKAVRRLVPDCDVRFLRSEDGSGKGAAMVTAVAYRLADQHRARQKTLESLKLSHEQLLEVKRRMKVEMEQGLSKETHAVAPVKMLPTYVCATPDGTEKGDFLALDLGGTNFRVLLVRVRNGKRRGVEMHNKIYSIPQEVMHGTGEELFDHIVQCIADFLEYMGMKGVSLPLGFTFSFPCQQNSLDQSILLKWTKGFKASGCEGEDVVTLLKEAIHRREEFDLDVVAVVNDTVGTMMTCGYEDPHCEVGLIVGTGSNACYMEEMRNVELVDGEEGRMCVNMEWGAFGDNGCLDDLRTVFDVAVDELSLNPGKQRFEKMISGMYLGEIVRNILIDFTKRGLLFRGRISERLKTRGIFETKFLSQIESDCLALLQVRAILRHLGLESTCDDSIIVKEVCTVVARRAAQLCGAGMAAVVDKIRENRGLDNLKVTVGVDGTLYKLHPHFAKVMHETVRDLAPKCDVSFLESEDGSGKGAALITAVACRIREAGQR
Outline: (§1)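 Hexokinase activity read at 22 °C as A340 change, coupled to glucose-6-phosphate dehydrogenase, in 0.05 M Tris-HCl pH 7.6 with 6.6 mM MgCl2, 10 mM α-D-glucose and 0.93 mM NADP. Donor was 5.0 mM MgATP derivative (1:1 Mg complex) in place of ATP. Yeast HK was isoelectric-focused. Rat HK I and III came from electrofocused liver extract, HK II from dialysed muscle extract.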

[2] = target: T2, Hexokinase-1 (Rattus norvegicus) (UniProt P05708); test: Substrate activity for rat hexokinase I as 1:1 Mg complex at 5.0 mM; outline: as §1
T2 sequence (whole entry): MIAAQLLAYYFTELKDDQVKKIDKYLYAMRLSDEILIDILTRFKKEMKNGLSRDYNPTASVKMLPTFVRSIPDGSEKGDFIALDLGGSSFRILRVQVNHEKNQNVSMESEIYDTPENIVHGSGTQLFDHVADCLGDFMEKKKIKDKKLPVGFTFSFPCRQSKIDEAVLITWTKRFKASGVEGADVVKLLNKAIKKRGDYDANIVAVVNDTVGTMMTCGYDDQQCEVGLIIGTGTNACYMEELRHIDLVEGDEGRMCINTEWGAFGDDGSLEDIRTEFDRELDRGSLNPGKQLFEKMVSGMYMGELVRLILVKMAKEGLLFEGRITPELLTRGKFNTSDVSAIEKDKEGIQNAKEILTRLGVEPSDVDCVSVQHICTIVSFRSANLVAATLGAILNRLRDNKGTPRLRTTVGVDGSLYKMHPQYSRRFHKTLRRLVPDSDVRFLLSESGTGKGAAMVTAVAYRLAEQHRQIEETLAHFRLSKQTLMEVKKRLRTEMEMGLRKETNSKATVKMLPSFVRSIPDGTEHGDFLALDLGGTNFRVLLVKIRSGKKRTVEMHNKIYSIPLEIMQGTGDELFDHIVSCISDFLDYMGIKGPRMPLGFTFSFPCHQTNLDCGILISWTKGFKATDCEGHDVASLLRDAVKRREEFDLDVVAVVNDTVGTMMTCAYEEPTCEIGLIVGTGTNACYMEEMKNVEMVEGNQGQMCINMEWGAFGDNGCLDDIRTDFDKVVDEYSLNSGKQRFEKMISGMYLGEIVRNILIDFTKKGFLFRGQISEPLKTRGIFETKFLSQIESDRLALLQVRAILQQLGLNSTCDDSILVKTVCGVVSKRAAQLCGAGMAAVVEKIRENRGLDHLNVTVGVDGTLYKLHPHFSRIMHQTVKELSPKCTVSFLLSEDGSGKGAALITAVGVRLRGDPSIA

[3] = target: T3, Hexokinase-3 (Rattus norvegicus) (UniProt P27926); test: Substrate activity for rat hexokinase III as 1:1 Mg complex at 5.0 mM; outline: as §1
T3 sequence (whole entry): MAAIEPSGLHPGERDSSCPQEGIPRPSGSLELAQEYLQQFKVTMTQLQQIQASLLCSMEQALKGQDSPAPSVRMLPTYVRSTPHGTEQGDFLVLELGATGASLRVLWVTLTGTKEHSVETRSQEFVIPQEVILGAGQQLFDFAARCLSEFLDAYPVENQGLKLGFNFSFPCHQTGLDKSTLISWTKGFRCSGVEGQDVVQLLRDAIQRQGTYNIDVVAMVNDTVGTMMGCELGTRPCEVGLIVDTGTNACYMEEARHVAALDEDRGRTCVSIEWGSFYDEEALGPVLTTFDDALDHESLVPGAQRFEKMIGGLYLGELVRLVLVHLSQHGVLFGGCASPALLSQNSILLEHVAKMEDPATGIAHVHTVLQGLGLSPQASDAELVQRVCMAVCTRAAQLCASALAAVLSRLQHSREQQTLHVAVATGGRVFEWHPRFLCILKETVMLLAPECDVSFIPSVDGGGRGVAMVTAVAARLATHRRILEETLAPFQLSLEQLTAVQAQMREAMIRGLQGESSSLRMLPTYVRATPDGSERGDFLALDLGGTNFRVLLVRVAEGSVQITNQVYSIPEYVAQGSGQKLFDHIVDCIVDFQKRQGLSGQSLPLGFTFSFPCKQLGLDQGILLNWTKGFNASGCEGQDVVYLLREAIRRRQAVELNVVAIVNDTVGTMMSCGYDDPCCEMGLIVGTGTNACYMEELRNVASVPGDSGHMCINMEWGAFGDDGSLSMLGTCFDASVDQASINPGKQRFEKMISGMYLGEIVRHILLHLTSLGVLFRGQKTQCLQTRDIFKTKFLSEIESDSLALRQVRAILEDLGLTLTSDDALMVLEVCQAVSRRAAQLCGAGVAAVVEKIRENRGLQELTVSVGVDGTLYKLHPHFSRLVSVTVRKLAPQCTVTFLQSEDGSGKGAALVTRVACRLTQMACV

[4] = target: T3, Hexokinase-3 (Rattus norvegicus); test: Time dependent inhibition of Hexokinase type III activity after 6 h, at 22 degrees celsius, at 5 mM
[5] = target: T2, Hexokinase-1 (Rattus norvegicus); test: Time dependent inhibition of Hexokinase type I activity after 6 h, at 22 degrees celsius, at 5 mM compound
Saccharomyces cerevisiae [6] = test: Time dependent inhibition of hexokinase activity after 6 hr, at 22 degrees celsius, with 5 mM ATP derivative in yeast.
[7] = Tested for the velocity of 2.8 mM compound relative to that of 2.8 mM MgATP in the assay
Outline: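 E. coli TK substrate test. 0.5 h after adding inhibitor, the mixture was diluted to 2.8 mM derivative in thymidine assay medium without ATP and with 1.42 mM MnCl2. Incubated 15 min at 37 °C, in the linear range. [14C]TMP formed was compared with that from 2.8 mM ATP under the same conditions.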

[8] = target: T1, Hexokinase-2 (Rattus norvegicus); test: Time dependent inhibition of hexokinase 2 activity after 6 h, at 5 mM compound
[9] = target: Thymidine kinase (Escherichia coli) (UniProt P23331); test: Compound was tested for the initial inhibition of thymidine kinase by 1.4 mM compound in the presence of 5.7 mM ATP in Escherichia coli
Sequence of Thymidine kinase (Escherichia coli) (P23331 whole entry, looked up): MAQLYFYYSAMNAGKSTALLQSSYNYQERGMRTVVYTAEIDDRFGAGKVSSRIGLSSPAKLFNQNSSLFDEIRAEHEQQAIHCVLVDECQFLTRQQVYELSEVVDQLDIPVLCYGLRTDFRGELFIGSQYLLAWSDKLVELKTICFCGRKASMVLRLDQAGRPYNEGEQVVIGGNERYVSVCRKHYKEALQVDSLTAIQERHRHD

[10] = target: Thymidine kinase (Escherichia coli) (UniProt P23331); test: Compound was tested for the lose of thymidine kinase activity after 6 hr, at 0 degrees celsius, with 10 mM ATP derivative. values were expressed in percent
Saccharomyces cerevisiae [11] = test: Substrate activity against yeast hexokinase as 1:1 Mg complexes at 5.0 mM; outline: as §1
[12] = target: Thymidine kinase (Escherichia coli) (UniProt P23331); test: Compound was tested for the loss of thymidine kinase activity from Escherichia coli after 6 hr at 0 degrees C at 10 mM

| Compound | Relative velocity [1] | Relative velocity [2] | Relative velocity [3] | inhibition [4] [%] | inhibition [5] [%] | inhibition (Saccharomyces cerevisiae [6]) [%] | Velocity [7] [%] | inhibition [8] [%] | inhibition [9] [%] | inhibition [10] [%] | Relative velocity (Saccharomyces cerevisiae [11]) | inhibition [12] [%] |
| --- | --- | --- | --- | --- | --- | --- | --- | --- | --- | --- | --- | --- |
| CC(=O)NCCCCCCCCNc1ncnc2c1ncn2[C@@H]1O[C@H](COP(=O)(O)OP(=O)(O)OP(=O)(O)O)[C@@H](O)[C@H]1O | 0.6 | 1.12 | 1.25 | 0 | 0 | 0 | – | – | – | – | – | – |
| O=C(CI)NCCCCCCC(=O)NCCCCCCNc1ncnc2c1ncn2[C@@H]1O[C@H](COP(=O)(O)OP(=O)(O)OP(=O)(O)O)[C@@H](O)[C@H]1O | – | – | – | – | 0 | 0 | 41 | 0 | 12 | 0 | – | – |
| O=C(CI)NCCCC(=O)NCCCCCCNc1ncnc2c1ncn2[C@@H]1O[C@H](COP(=O)(O)OP(=O)(O)OP(=O)(O)O)[C@@H](O)[C@H]1O | 0.91 | 1.3 | 2.02 | 0 | 0 | 0 | 36 | 0 | 0 | 0 | 1 | – |
| Nc1ncnc2c1nc(NCCNC(=O)CI)n2[C@@H]1O[C@H](COP(=O)(O)OP(=O)(O)OP(=O)(O)O)[C@@H](O)[C@H]1O | – | – | – | 0 | 0 | – | – | 0 | – | – | – | – |
| CN(CCCCN(C)c1ncnc2c1ncn2[C@@H]1O[C@H](COP(=O)(O)OP(=O)(O)OP(=O)(O)O)[C@@H](O)[C@H]1O)C(=O)CCCCCCNC(=O)CI | – | – | – | – | – | 0 | 55 | – | 1 | 0 | – | – |
| O=C(CI)NCCC(=O)NCCCCCCNc1ncnc2c1ncn2[C@@H]1O[C@H](COP(=O)(O)OP(=O)(O)OP(=O)(O)O)[C@@H](O)[C@H]1O | – | – | – | 0 | 0 | 0 | 53 | 0 | 1 | 0 | – | – |
| Nc1ncnc2c1nc(NCCCCCCCCNC(=O)CI)n2[C@@H]1O[C@H](COP(=O)(O)OP(=O)(O)OP(=O)(O)O)[C@@H](O)[C@H]1O | 0.82 | 1.16 | 1.81 | 0 | – | – | – | – | – | – | 0.54 | 0 |
| CN(CCCN(C)C(=O)CCCNc1ncnc2c1ncn2[C@@H]1O[C@H](COP(=O)(O)OP(=O)(O)OP(=O)(O)O)[C@@H](O)[C@H]1O)C(=O)CCCNC(=O)CI | 0.43 | 0.63 | 1.02 | 0 | 0 | 0 | > 14 | 0 | 8 | 44 | 0.94 | – |
| CN(CCCCN(C)c1ncnc2c1ncn2[C@@H]1O[C@H](COP(=O)(O)OP(=O)(O)OP(=O)(O)O)[C@@H](O)[C@H]1O)C(=O)CCCNC(=O)CI | 0.35 | 0.88 | 0.93 | 0 | 0 | 0 | > 33 | 0 | 0 | 60 | 1.2 | – |
| O=C(CI)NCCCCCC(=O)NCCCCNc1ncnc2c1ncn2[C@@H]1O[C@H](COP(=O)(O)OP(=O)(O)OP(=O)(O)O)[C@@H](O)[C@H]1O | – | – | – | 0 | 0 | 0 | 71 | – | – | 0 | – | – |
| CN(CCCCCCN(C)c1ncnc2c1ncn2[C@@H]1O[C@H](COP(=O)(O)OP(=O)(O)OP(=O)(O)O)[C@@H](O)[C@H]1O)C(=O)CCCCCNC(=O)CI | – | – | – | – | – | – | 49 | – | 5 | 0 | – | – |
| CC(=O)NCCCCCC(=O)N(C)CCCCN(C)c1ncnc2c1ncn2[C@@H]1O[C@H](COP(=O)(O)OP(=O)(O)OP(=O)(O)O)[C@@H](O)[C@H]1O | – | – | – | – | – | – | 41 | – | – | – | – | 0 |
| Nc1ncnc2c1nc(NCCCCNC(=O)CI)n2[C@@H]1O[C@H](COP(=O)(O)OP(=O)(O)OP(=O)(O)O)[C@@H](O)[C@H]1O | – | – | – | 0 | 0 | – | – | 0 | – | – | – | – |
| Nc1ncnc2c1nc(NCCCCCCNC(=O)CI)n2[C@@H]1O[C@H](COP(=O)(O)OP(=O)(O)OP(=O)(O)O)[C@@H](O)[C@H]1O | – | – | – | 0 | 0 | 0 | – | 0 | – | – | – | – |
